Results reported in ChEMBL document CHEMBL1158122, “Anti-inflammatory, anti-tumor-promoting, and cytotoxic activities of constituents of marigold (Calendula officinalis) flowers” (J Nat Prod, 2006).

Assays:
[1] = test system: HT-29; assay: Cytotoxicity against human HT-29 cells after 48 hrs by SRB assay; type: functional; details: HT-29, 48 h
[2] = test system: SNB-19; assay: Cytotoxicity against human SNB-19 cells after 48 hrs by SRB assay; type: functional; details: SNB-19, 48 h
[3] = test system: NCI-H460; assay: Cytotoxicity against human NCI-H460 cells after 48 hrs by SRB assay; type: functional; details: NCI-H460, 48 h
[4] = test system: CAKI-1; assay: Cytotoxicity against human Caki-1 cells after 48 hrs by SRB assay; type: functional; details: CAKI-1, 48 h
[5] = test system: RXF 393; assay: Cytotoxicity against human […] cells after 48 hrs by SRB assay; type: functional; details: RXF 393, 48 h
[6] = test system: HOP-92; assay: Cytotoxicity against human HOP-92 cells after 48 hrs by SRB assay; type: functional; details: HOP-92, 48 h
[7] = test system: HL-60; assay: Cytotoxicity against human HL-60 cells after 48 hrs by SRB assay; type: functional; details: HL-60, 48 h
[8] = test system: COLO 205; assay: Cytotoxicity against human COLO205 cells after 48 hrs by SRB assay; type: functional; details: COLO 205, 48 h
[9] = test system: MDA-MB-435; assay: Cytotoxicity against human MDA-MB-435 cells after 48 hrs by SRB assay; type: functional; details: MDA-MB-435, 48 h
[10] = test system: KM12; assay: Cytotoxicity against human KM12 cells after 48 hrs by SRB assay; type: functional; details: KM12, 48 h
[11] = test system: T47D; assay: Cytotoxicity against human T47D cells after 48 hrs by SRB assay; type: functional
How it was run: (§1)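 Tested in the NCI panel of 60 human tumour cell lines covering lung, colon, melanoma, renal, ovarian, breast and leukaemia. At least five concentrations were run in 10-fold dilutions starting from 10^-4 M. Exposure was continuous for 48 h. Growth or viability was estimated by sulforhodamine B protein staining, and GI50 values were reported.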

[12] = Cytotoxicity against human Raji cells assessed as cell viability at 1000 molar ratio; type: cell-based; details: read-out: Activity
How it was run: (§2)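 Raji cells were treated with 32 pmol TPA to induce EBV early antigen activation. The test agent was added at 10, 100, 500 or 1000 mol ratio relative to TPA, and Raji cell viability was measured alongside EA activation.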

[13] = test system: MOLT-4; assay: Cytotoxicity against human MOLT-4 cells after 48 hrs by SRB assay; type: functional; details: MOLT-4, 48 h
[14] = test system: BT-549; assay: Cytotoxicity against human BT-549 cells after 48 hrs by SRB assay; type: functional; details: BT-549, 48 h
[15] = test system: NCI-H322M; assay: Cytotoxicity against human NCI-H322M cells after 48 hrs by SRB assay; type: functional
[16] = test system: PC-3; assay: Cytotoxicity against human PC-3 cells after 48 hrs by SRB assay; type: functional; details: PC-3, 48 h
[17] = Cytotoxicity against human Raji cells assessed as cell viability at 100 molar ratio; type: cell-based; details: read-out: Activity; how it was run: as §2
[18] = test system: RPMI-8226; assay: Cytotoxicity against human RPMI8226 cells after 48 hrs by SRB assay; type: functional; details: RPMI-8226, 48 h
[19] = test system: Mus musculus; assay: Antiinflammatory activity against TPA-induced ear edema in mouse; type: functional
How it was run: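 Specific-pathogen-free female ICR mice were housed five per cage at 24 ± 2 °C. Inflammation was induced on the ear with TPA at 1 µg/ear, and the test agent was applied per ear. Ear edema inhibition was expressed as ID50 in mg per ear.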

[20] = test system: OVCAR-3; assay: Cytotoxicity against human OVCAR-3 cells after 48 hrs by SRB assay; type: functional; details: OVCAR-3, 48 h
[21] = test system: SK-MEL-5; assay: Cytotoxicity against human SK-MEL-5 cells after 48 hrs by SRB assay; type: functional; details: SK-MEL-5, 48 h
[22] = test system: NCI-H226; assay: Cytotoxicity against human NCI-H226 cells after 48 hrs by SRB assay; type: functional; details: NCI-H226, 48 h
[23] = test system: NCI/ADR-RES; assay: Cytotoxicity against human NCI/ADR-RES cells after 48 hrs by SRB assay; type: functional
[24] = test system: UACC-62; assay: Cytotoxicity against human UACC-62 cells after 48 hrs by SRB assay; type: functional; details: UACC-62, 48 h; how it was run: as §1
[25] = test system: SF-268; assay: Cytotoxicity against human SF-268 cells after 48 hrs by SRB assay; type: functional; details: SF-268, 48 h
[26] = Cytotoxicity against human Raji cells assessed as cell viability at 500 molar ratio; type: cell-based; details: read-out: Activity; how it was run: as §2
[27] = test system: Raji; assay: Inhibition of TPA-induced EBV-early antigen activation in human Raji cells at 100 molar ratio relative to TPA; type: cell-based; parameters: scale not given: the % may be the effect or the level left; details: human gammaherpesvirus 4
[28] = test system: SN12C; assay: Cytotoxicity against human SN12C cells after 48 hrs by SRB assay; type: functional
[29] = test system: TK-10; assay: Cytotoxicity against human TK-10 cells after 48 hrs by SRB assay; type: functional; details: TK-10, 48 h; how it was run: as §1
[30] = test system: OVCAR-8; assay: Cytotoxicity against human OVCAR8 cells after 48 hrs by SRB assay; type: functional; details: OVCAR-8, 48 h
[31] = test system: A549; assay: Cytotoxicity against human A549 cells after 48 hrs by SRB assay; type: functional; details: A549, 48 h
[32] = test system: SW-620; assay: Cytotoxicity against human SW620 cells after 48 hrs by SRB assay; type: functional; details: SW-620, 48 h
[33] = test system: Raji; assay: Inhibition of TPA-induced EBV-early antigen activation in human Raji cells at 1000 molar ratio relative to TPA; type: cell-based; parameters: scale not given: the % may be the effect or the level left; details: human gammaherpesvirus 4
[34] = Inhibition of TPA-induced EBV-early antigen activation in human Raji cells relative to TPA; type: cell-based, human gammaherpesvirus 4
[35] = test system: UO-31; assay: Cytotoxicity against human UO-31 cells after 48 hrs by SRB assay; type: functional; details: UO-31, 48 h; how it was run: as §1
[36] = test system: MCF7; assay: Cytotoxicity against human MCF7 cells after 48 hrs by SRB assay; type: functional; details: MCF7, 48 h
[37] = test system: IGROV-1; assay: Cytotoxicity against human IGROV1 cells after 48 hrs by SRB assay; type: functional; details: IGROV-1, 48 h
[38] = test system: HCT-15; assay: Cytotoxicity against human HCT-15 cells after 48 hrs by SRB assay; type: functional; details: HCT-15, 48 h
[39] = test system: HCC 2998; assay: Cytotoxicity against human HCC2998 cells after 48 hrs by SRB assay; type: functional; details: HCC 2998, 48 h
[40] = test system: U-251; assay: Cytotoxicity against human U251 cells after 48 hrs by SRB assay; type: functional; details: U-251, 48 h; how it was run: as §1
[41] = test system: 786-0; assay: Cytotoxicity against human 786-0 cells after 48 hrs by SRB assay; type: functional; details: 786-0, 48 h
[42] = test system: K562; assay: Cytotoxicity against human K-562 cells after 48 hrs by SRB assay; type: functional; details: K562, 48 h
[43] = Cytotoxicity against human SK MEL28 cells after 48 hrs by SRB assay; type: functional; details: SK-MEL-28, 48 h
[44] = Cytotoxicity against human Raji cells assessed as cell viability at 10 molar ratio; type: cell-based; details: read-out: Activity; how it was run: as §2
[45] = test system: EKVX; assay: Cytotoxicity against human EKVX cells after 48 hrs by SRB assay; type: functional
[46] = test system: UACC-257; assay: Cytotoxicity against human UACC-257 cells after 48 hrs by SRB assay; type: functional; details: UACC-257, 48 h; how it was run: as §1
[47] = test system: HOP-62; assay: Cytotoxicity against human HOP-62 cells after 48 hrs by SRB assay; type: functional; details: HOP-62, 48 h
[48] = test system: NCI-H23; assay: Cytotoxicity against human NCI-H23 cells after 48 hrs by SRB assay; type: functional; details: NCI-H23, 48 h
[49] = test system: ACHN; assay: Cytotoxicity against human ACHN cells after 48 hrs by SRB assay; type: functional
[50] = Cytotoxicity against human Hs 578T cells after 48 hrs by SRB assay; type: functional
[51] = test system: SF-295; assay: Cytotoxicity against human SF-295 cells after 48 hrs by SRB assay; type: functional; details: SF-295, 48 h
[52] = test system: LOX IMVI; assay: Cytotoxicity against human LOX IMVI cells after 48 hrs by SRB assay; type: functional
[53] = test system: Raji; assay: Inhibition of TPA-induced EBV-early antigen activation in human Raji cells at 500 molar ratio relative to TPA; type: cell-based; parameters: scale not given: the % may be the effect or the level left; details: human gammaherpesvirus 4
[54] = test system: SK-MEL-2; assay: Cytotoxicity against human SK-MEL-2 cells after 48 hrs by SRB assay; type: functional; details: SK-MEL-2, 48 h
[55] = test system: OVCAR-5; assay: Cytotoxicity against human OVCAR5 cells after 48 hrs by SRB assay; type: functional; details: OVCAR-5, 48 h
[56] = test system: CCRF-CEM; assay: Cytotoxicity against human CCRF-CEM cells after 48 hrs by SRB assay; type: functional
[57] = Cytotoxicity against human HCT 116 cells after 48 hrs by SRB assay; type: functional; details: HCT-116, 48 h
[58] = test system: Raji; assay: Inhibition of TPA-induced EBV-early antigen activation in human Raji cells at 10 molar ratio relative to TPA; type: cell-based; parameters: scale not given: the % may be the effect or the level left; details: human gammaherpesvirus 4
[59] = test system: MDA-MB-231; assay: Cytotoxicity against human MDA-MB-231 cells after 48 hrs by SRB assay; type: functional; details: MDA-MB-231, 48 h
[60] = test system: Malme-3M; assay: Cytotoxicity against human MALME-3M cells after 48 hrs by SRB assay; type: functional

- IC50 [34]: 479 molar ratio
Structure (SMILES): CCCCOC(=O)[C@H]1O[C@@H](O[C@H]2CC[C@]3(C)[C@H]4CC=C5[C@@H]6CC(C)(C)CC[C@]6(C(=O)O[C@@H]6O[C@H](CO)[C@@H](O)[C@H](O)[C@H]6O)CC[C@@]5(C)[C@]4(C)CC[C@H]3C2(C)C)[C@H](O)[C@@H](O)[C@@H]1O
- GI50 [1]: 2070 nM
- GI50 [2]: 1440 nM
- GI50 [3]: 2510 nM
- GI50 [4]: 17200 nM
- GI50 [5]: 1650 nM
- GI50 [6]: 1040 nM
- GI50 [7]: 1210 nM
- GI50 [8]: 1360 nM
- GI50 [9]: 2520 nM
- GI50 [10]: 2080 nM
- GI50 [11]: 1750 nM
- viability at 1000 molar ratio [12]: 70%
- GI50 [13]: 1000 nM
- GI50 [14]: 1700 nM
- GI50 [15]: 4080 nM
- GI50 [16]: 1260 nM
- viability at 100 molar ratio [17]: > 80%
- GI50 [18]: 780 nM
- ID50 [19]: 0.07 mg
- GI50 [20]: 3270 nM
- GI50 [21]: 930 nM
- GI50 [22]: 1490 nM
- GI50 [23]: > 50000 nM
- GI50 [24]: 890 nM
- GI50 [25]: 2170 nM
- viability at 500 molar ratio [26]: > 80%
- Activity [27]: 70%
- GI50 [28]: 1390 nM
- GI50 [29]: 1850 nM
- GI50 [30]: 4280 nM
- GI50 [31]: 1830 nM
- GI50 [32]: 1930 nM
- Activity [33]: 10.1%
- GI50 [35]: 12700 nM
- GI50 [36]: 1600 nM
- GI50 [37]: 1700 nM
- GI50 [38]: 6730 nM
- GI50 [39]: 890 nM
- GI50 [40]: 1060 nM
- GI50 [41]: 1560 nM
- GI50 [42]: 1580 nM
- GI50 [43]: 2600 nM
- viability at 10 molar ratio [44]: > 80%
- GI50 [45]: 3390 nM
- GI50 [46]: 4180 nM
- GI50 [47]: 2220 nM
- GI50 [48]: 1480 nM
- GI50 [49]: 6290 nM
- GI50 [50]: 1620 nM
- GI50 [51]: 2560 nM
- GI50 [52]: 810 nM
- Activity [53]: 48.1%
- GI50 [54]: 1850 nM
- GI50 [55]: 3070 nM
- GI50 [56]: 23100 nM
- GI50 [57]: 1120 nM
- Activity [58]: 100%
- GI50 [59]: 1150 nM
- GI50 [60]: 1470 nM
